Source: PubChem (several laboratories)
Only a selection was taken, and hits are over-represented in it overall.
TNAP act mid DEA: human TNAP activation, intermediate phosphate acceptor | P05186 | purified TNAP, CDP-star luminescence, 100 mM DEA, 30 min; active compounds read high; scale: 0 levamisole-inhibited, 1 vehicle-only enzyme | activation factor at 20 µM | 64,000 tested, under 10 active | AID 813;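 active = activation factor of at least 2 at 20 µM, relative to controls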
tolC growth inh: E. coli tolC mutant growth inhibition; E. coli BW25113 tolC mutant growth, OD615; growth inhibition, % at 10 µM (by protocol); hit rate 2.2% among 65,000; AID 573;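 active = growth inhibition at or above a cutoff equal to the mean over every tested compound plus 3 SD, cut at about 60% in these data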;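 note: growth measured after 20 h incubation at 37 °C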
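System: E. coli ΔtolC::kan strain BW25113; Buffer or medium: LB broth supplemented with 50 µg/mL kanamycin; Compound: 10 µM final, single dose; Incubation: bacterial growth with compound for 20 h at 37 °C; Signal: A615 absorbance measurement; Evaluation: growth inhibition in percent.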
BAP1 inh: inhibitors of human BAP1 deubiquitinase. recombinant BAP1, Ub-AMC hydrolysis fluorescence kinetic; active compounds read low. calls only at 20 µM. hit rate 0.48% among 72,000. AID 436;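 active = activity remaining at or below 50% of control, provided the compound also passes the data quality filters; inactive = the rest, including low values that fail the filters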;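 note: 100% = DMSO wells rate and 0% = substrate alone blank rate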
Ecoli WT expand: E. coli BW25113 growth inhibition, expanded screen; hit rate 0.15% among 98,000; OD600 absorbance; growth inhibition, % at 100 µM;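 active = growth inhibition above about 50% at one test dose, limit read from the data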;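 note: growth measured after 20 h incubation at 37 °C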
WNV NS2B-NS3 inh: blocks West Nile virus NS2B-NS3 protease activity. WNV NS2B-NS3 protease, fluorogenic substrate Ex360/Em465; active compounds read low. z-score (concentration not given with the values). hit rate 0.18% among 65,000; in the data active = z-score below about -3
Target sequence (P06935 1371-1501 limits assumed): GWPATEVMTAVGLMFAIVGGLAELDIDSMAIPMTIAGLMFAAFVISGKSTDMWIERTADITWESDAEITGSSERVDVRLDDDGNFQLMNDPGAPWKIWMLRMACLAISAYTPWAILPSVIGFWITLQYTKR
Target sequence (P06935 1502-1679 limits assumed): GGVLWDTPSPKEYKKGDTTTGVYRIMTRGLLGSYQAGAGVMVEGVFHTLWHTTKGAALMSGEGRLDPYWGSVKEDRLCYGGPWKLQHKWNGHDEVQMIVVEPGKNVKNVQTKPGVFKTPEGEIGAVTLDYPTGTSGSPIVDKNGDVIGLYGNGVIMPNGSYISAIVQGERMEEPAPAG
An asterisk follows results filed as active; i = inactive; . = no result shown.

SMILES	TNAP act mid DEA	tolC growth inh	BAP1 inh	Ecoli WT expand	WNV NS2B-NS3 inh
COc1ccc(C2Nc3ccc4ccccc4c3C3=C2C(=O)CCC3)cc1OC (configuration not stated)	.	.	i	.	.
Cc1nn(Cc2ccccc2Cl)c(C)c1NC(=O)c1noc2c1CCCCC2	0.9	65.3*	i	-6.0	1.66
C1C2CC3CC1CC(C2)C3NC1C2CC3CC(C2)CC1C3 (configuration not stated)	.	.	i	.	.
COc1ccc(-c2onc(C)c2-c2ccc(C(=O)OC(C)C)o2)c(O)c1	0.9	100.0*	i	-3.0	-0.14
COC(=O)c1c(C)oc2ccc(N(C(=O)c3ccncc3)S(=O)(=O)c3cccc([N+](=O)[O-])c3)cc12	.	.	i	.	.
COc1ccccc1N1CCN(C(c2ccc(Cl)cc2)c2nnnn2C(C)(C)C)CC1 (configuration not stated)	0.9	66.0*	i	-19.0	-0.06
Cc1ccc(C(=O)Nc2nc(COc3ccccc3)cs2)s1	1	79.1*	.	-9.0	0.73
O=C(CSc1ncn(-c2ccccc2)n1)Nc1nc2c(s1)CCCC2	0.9	60.9*	.	-4.0	0.05
CC1CCN(S(=O)(=O)c2ccc(Cl)cc2Br)CC1	0.8	97.9*	i	8.0	-0.03
CCOC(=O)N1CCC(NC(=O)CC(NS(=O)(=O)c2ccc(Cl)cc2)c2ccco2)CC1 (configuration not stated)	0.9	24.4	i	-3.0	0.53
CCOc1ccc(-c2[nH]ncc2Oc2cccc(OC)c2)c(O)c1	1.1	98.6*	i	15.0	0.71
CC(C)(C)C(=O)Cn1c(=N)n(Cc2ccccc2)c2ccccc21	1	100.0*	i	1.0	0.03
C=CCn1c(N)c(C(=O)NCc2ccco2)sc1=S	0.9	-11.2	.	6.0	-1.07
COc1cccc(C(=O)Nc2ccc(Cl)cn2)c1	.	.	i	.	.
CSc1nc2ccc(NS(=O)(=O)c3ccc4c(c3)OCCO4)cc2s1	0.9	100.0*	.	-10.0	-1.44
CC1(C)CC(=O)C=C(NCCN2CCN(C(=O)Nc3ccccc3)CC2)C1	0.8	-16.1	i	1.0	0.02
CCn1c(N)c(C(=O)NCC2CCCO2)sc1=S (configuration not stated)	1	-9.0	i	-2.0	-0.14
COc1ccc(C(=O)N2CCN(c3c(Cl)cccc3[N+](=O)[O-])CC2)cc1	.	.	i	.	.
CCC(C)(O)C#CC#CC(C)(O)CC (configuration not stated)	.	.	i	.	.
CCCCCNC(=O)c1ccc2c(=O)[nH]c3c(C(=O)NCC4CCCO4)sc(=S)n3c2c1 (configuration not stated)	0.9	100.0*	i	-5.0	-0.56
CCOC(=O)N1CCC(Nc2nc3ccccc3nc2NS(=O)(=O)c2ccc(Cl)cc2)CC1	1	79.9*	i	0.0	-0.05
CCCc1cc(C(=O)N2CCN(c3ccccc3C)CC2)cs1	1	100.0*	.	-1.0	-0.01
CCCCNc1cc(C)nc(NCc2ccccc2)n1	1.1	76.6*	i	59.0*	1.32
Clc1ccc(OCc2nnc(-c3ccccc3Br)o2)cc1	0.9	62.7*	i	3.0	-0.13
Cc1ccc(N2CCN(C(=O)c3ccccc3)CC2)c(C)c1	0.8	19.1	i	7.0	0.55
SMILES	TNAP act mid DEA	tolC growth inh	BAP1 inh	Ecoli WT expand	WNV NS2B-NS3 inh
CS(=O)(=O)N(Cc1ccccc1)c1ccc(C(=O)Nc2ccc(CC#N)cc2)cc1	.	.	i	.	.
CN1C(=O)NC(c2cccc(O)c2)C(C(=O)c2cccs2)C1(O)C(F)(F)F (configuration not stated)	0.8	42.4	i	75.0*	-0.68
CCc1cc(C(=O)Cc2nc3ccccc3[nH]2)c(O)cc1O	1	13.0	i	16.0	-0.57
COc1ccc(/C=N/n2c(SC)nnc2-c2ccccc2)cc1C	0.9	86.9*	i	-5.0	0.07
COc1ccc(N(C2CSC2)S(=O)(=O)c2ccccc2)cc1	0.9	63.9*	i	-7.0	1.23
COC(=O)c1cccc(N(C(=O)c2cnccn2)C(C(=O)NC2CCCCC2)c2cn(C)nc2C)c1 (configuration not stated)	.	.	.	3.0	.
Cc1onc(-c2ccccc2)c1C(=O)Nc1nnc(COc2ccc(Cl)cc2)s1	0.9	79.7*	.	-6.0	0.14
O=C(Nc1nc(SCc2ccc(F)cc2)ns1)c1ccco1	.	81.0*	i	.	1.6
O=C1c2[nH]nc(-c3ccccc3O)c2C(c2cccc(Cl)c2)N1Cc1ccco1 (configuration not stated)	1.2	100.0*	i	-3.0	0.11
COc1cccc(C2C(C(=O)c3sc(C)nc3C)=C(O)C(=O)N2CCN(C)C)c1OC (configuration not stated)	0.9	-11.4	i	.	-0.51
COC(=O)c1cc(NS(=O)(=O)c2ccc(Br)cc2)cc(C(=O)OC)c1	.	.	i	.	.
O=C(CSc1nc2nc(-c3cccs3)cc(C(F)(F)F)c2c(=O)[nH]1)NCc1ccco1	0.9	91.2*	.	-13.0	0.83
O=C(c1cc(C2CC2)on1)N1CCN(C(c2ccccc2)c2ccccc2)CC1	0.8	65.1*	i	-4.0	0.34
COc1ccc(-c2cc3nc4c(c(N5CCC6(CC5)OCCO6)n3n2)CCCC4)cc1	1	64.7*	.	.	1.24
Cc1ccc(OCc2nc(C#N)c(NCc3ccc4c(c3)OCO4)o2)cc1	1	81.3*	i	-11.0	-0.83
Cc1ccc(S(=O)(=O)CC(=O)Nc2nc(-c3ccccc3)cs2)cc1	.	.	.	-9.0	.
O=S(=O)(Nc1nnc(-c2ccccc2)s1)c1ccc(Cl)cc1	0.9	87.4*	i	5.0	-0.36
Cc1cc(N2C3CCC2CC(O)(c2ccc(F)cc2)C3)nc(-c2ccccc2)n1 (configuration not stated)	0.8	100.0*	i	-5.0	0.25
CCN(CC)c1nc(N)nc(N(c2ccccc2)c2ccccc2)n1	.	.	.	-2.0	.
O=C1CC(O)(C(F)(F)F)Oc2c1ccc1ccccc21 (configuration not stated)	0.9	96.6*	i	35.0	0.46
CCOc1ccc(N(CC(=O)Nc2cccc(Cl)c2)S(=O)(=O)c2c(C)noc2C)cc1	1	73.1*	i	3.0	0.18
COc1cccc(C(=O)Nc2cccc(-c3nnc(-c4ccccc4)o3)c2)c1	0.9	27.2	i	.	0.9
COc1ccc(-c2cc(C)[s+]c(-c3ccccc3)c2)cc1	.	.	i	.	.
CC(=O)Nc1cccc(NC(=O)c2oc3ccccc3c2C)c1	0.9	66.6*	i	11.0	-0.43
CCn1c(Cn2nnc(-c3ccccc3)n2)nnc1SCC(=O)N1CCOCC1	0.9	2.3	i	5.0	-1.05
COc1c(C)cc(Br)cc1C(=O)Nc1cccc(NC(=O)c2ccco2)c1	0.9	74.2*	i	-19.0	0.19
CCOC(=O)C1CCN(S(=O)(=O)c2ccc(C(=O)OC)cc2)CC1	0.9	-3.0	i	1.0	-5.54*
CCOC(=O)C1CCCN(S(=O)(=O)c2ccc(Br)s2)C1 (configuration not stated)	0.9	27.6	i	-1.0	-0.41
CCC(CC)c1nnc(NC(=O)c2c(-c3ccccc3)noc2C)s1	0.9	79.3*	i	-2.0	0.54
COC(=O)c1c(-c2cc(OC)c(OC)c(OC)c2)c2ccc(OCc3ccccn3)cc2c(=O)n1-c1ccc(N)cc1	.	.	i	.	.
